Results published in ChEMBL document CHEMBL5260824, “9-Deazapurines as Broad-Spectrum Inhibitors of the ABC Transport Proteins P-Glycoprotein, Multidrug Resistance-Associated Protein 1, and Breast Cancer Resistance Protein” (J Med Chem, 2017).

What was measured:
[1] = tested on: H69AR; test: Inhibition of cell growth in Daunorubicin resistant human NCI-H69AR cells expressing MRP1 measured for 72 hrs by MTT assay; type: functional
How it was run: (§1)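 Reversal assay: resistant lines (A2780/ADR, H69AR, MDCK II BCRP) and parental lines seeded as for MTT assay with modulator solutions of 1, 10 and 100 µM added (final 0.1, 1, 10 µM) and daunorubicin (P-gp, MRP1) or SN-38 (BCRP) at final 10 nM–10 µM. 72 h, MTT read-out; GI50 by variable-slope fit. Resistance factor = resistant/sensitive GI50; potentiation factor = GI50 without/with modulator.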

[2] = Inhibition of cell growth in Daunorubicin resistant human A2780 ADR cells expressing P-gp measured for 72 hrs by MTT assay; type: functional; how it was run: as §1
[3] = Inhibition of daunorubicin sensitive human A2780 ADR cells expressing P-gp measured for 72 hrs by MTT assay; type: functional; how it was run: as §1
[4] = Inhibition of daunorubicin sensitive human NCI-H69AR cells expressing MRP1 measured for 72 hrs by MTT assay; type: functional; how it was run: as §1
[5] = Resistance factor, ratio of GI50 for inhibition of cell growth in daunorubicin resistant human NCI-H69AR cells expressing MRP1 to GI50 for inhibition of daunorubicin sensitive human NCI-H69 cells
[6] = Resistance factor, ratio of GI50 for inhibition of cell growth in daunorubicin resistant human A2780 ADR cells expressing P-gp measured for 72 hrs by MTT assay to GI50 for inhibition of daunorubicin sensitive human A2780 cells measured for 72 hrs by MTT assay

`COc1cccc2c1C(=O)c1c(O)c3c(c(O)c1C2=O)C[C@@](O)(C(C)=O)C[C@@H]3O[C@H]1C[C@H](N)[C@H](O)[C@H](C)O1` [DAUNORUBICIN] gave a GI50 [1] of 3840 nM, a GI50 [2] of 575 nM and a GI50 [3] of 10 nM. The GI50 [4] was 361 nM, the RatioGI50 [5] was 11 and the RatioGI50 [6] was 54.
